This passage reports IC50 and inhibition results from ChEMBL document CHEMBL4396899, “Synthesis of N-hydroxycinnamoyl amide derivatives and evaluation of their anti-oxidative and anti-tyrosinase activities” (Bioorg Med Chem, 2019).

A short description of assay [1]: Antioxidant activity assessed as DPPH free radical scavenging activity incubated for 30 mins in dark condition by spectrophotometric analysis. It is filed as functional. Summed up:
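Test samples dissolved in absolute ethanol at a range of concentrations; 1 mL mixed with 1 mL 0.2 mM DPPH in ethanol, kept in the dark 30 min, absorbance read at 517 nm against an ethanol blank. L-ascorbic acid as positive control. Triplicate measurements; IC50 taken from the dose-response curve by linear regression interpolation.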
Background: DPPH is a stable violet radical that fades when it is reduced.

Assay [2] addresses T1, Tyrosinase (Agaricus bisporus) (UniProt O42713).
T1 sequence (whole entry): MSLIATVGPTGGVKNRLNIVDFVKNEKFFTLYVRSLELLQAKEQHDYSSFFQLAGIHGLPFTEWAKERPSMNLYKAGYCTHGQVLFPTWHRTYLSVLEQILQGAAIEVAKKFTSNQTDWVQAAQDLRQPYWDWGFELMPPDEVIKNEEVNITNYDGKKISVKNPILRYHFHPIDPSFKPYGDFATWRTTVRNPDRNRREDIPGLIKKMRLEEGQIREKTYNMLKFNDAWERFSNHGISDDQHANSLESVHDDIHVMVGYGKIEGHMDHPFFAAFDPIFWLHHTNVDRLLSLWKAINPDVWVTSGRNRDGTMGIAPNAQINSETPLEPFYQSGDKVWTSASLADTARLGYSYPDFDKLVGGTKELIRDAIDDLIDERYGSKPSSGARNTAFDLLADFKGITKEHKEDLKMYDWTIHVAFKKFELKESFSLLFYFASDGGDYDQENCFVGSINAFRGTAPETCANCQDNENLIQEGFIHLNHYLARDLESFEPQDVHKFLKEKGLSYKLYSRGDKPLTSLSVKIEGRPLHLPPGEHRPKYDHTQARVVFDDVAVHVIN
Description: Inhibition of mushroom tyrosinase at 1 g/L using […] as substrate measured after 30 mins. In short, it runs like this:
(§1)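 Substrate L-tyrosine (0.507 g/L stock in HCl/0.2 M phosphate buffer pH 6.8). Inhibitor stock 1 g/L in DMSO, replaced by DMSO for the reference. Mushroom tyrosinase (200 U/mL stock in 0.2 M phosphate buffer pH 6.8) added last. Incubated 37 °C for 30 min, absorbance read at 475 nm. Percent inhibition from blank-corrected absorbances; triplicate; ferulic acid as positive control.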

Assay [3] can be described thus: Antioxidant activity assessed as hydroxyl radical scavenging activity incubated for 1 hr by spectrophotometric analysis. It is filed as functional. In short, it runs like this: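 Phenanthroline (0.75 mM in ethanol), 0.2 M phosphate buffer pH 7.4, sample in DMSO and 0.75 mM FeSO4 (1 mL each) mixed, then 1 mL 0.01% H2O2 added. Incubated 1 h at 37 °C in a water bath, absorbance read at 536 nm. Triplicate; IC50 (mM) by regression interpolation.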

Another assay addresses T2, Tyrosinase (Agaricus bisporus, UniProt O42713).
T2 sequence (O42713 whole entry): T1 sequence (whole entry)
In words: Inhibition of mushroom tyrosinase using […] as substrate measured after 30 mins. Summed up: as §1

Calls of active or inactive are those of the source. The rule behind the calls is not given here. Bounds are passed on as bounds.

As usually defined, the IC50 is the concentration at which inhibition is half-maximal.

Consider `COc1cc(/C=C/C(=O)O)ccc1O` [FERULATE], for which the half-maximal inhibitory concentration (IC50) in assay [1] came to 35.7 µM. In addition, in assay [2], the inhibition result was “Active”.
Take `CCOC(=O)[C@@H](NC(=O)/C=C/c1ccc(O)c(OC)c1)C(C)C`: the half-inhibitory concentration (IC50) in assay [1] came to 59.6 µM. The inhibition result in assay [2] was “Active”.
In the case of `CCOC(=O)[C@H](CC(C)C)NC(=O)/C=C/c1ccc(OC(C)=O)c(OC)c1`, the IC50 in assay [1] was over 500 µM. In assay [2], the inhibition result was “Active”.
On to `CCOC(=O)[C@H](CC(C)C)NC(=O)/C=C/c1ccc(O)c(O)c1`, for which the results for the IC50 in assay [1] and in assay [3] were 28.6 µM and 373 µM, respectively.
As for `CCOC(=O)[C@H](CC(C)C)NC(=O)/C=C/c1ccc(O)c(OC)c1`, the IC50 in assay [1] worked out at 56.1 µM. The inhibition result in assay [2] is “Active”.
On to `CCOC(=O)[C@@H](NC(=O)/C=C/c1ccc(O)c(O)c1)[C@@H](C)CC`, for which the IC50 in assay [1] was determined as 43.5 µM; in assay [3], 411 µM.
For the molecule `COc1cc(/C=C/C(=O)O)ccc1OC(C)=O`, the concentration for half-maximal inhibition (IC50) in assay [1] is over 500 µM. Moreover, in assay [2], the inhibition result is “Active”.
On to `CCOC(=O)CNC(=O)/C=C/c1ccc(O)c(O)c1`, for which the IC50 is 18.6 µM in assay [1] and 340 µM in assay [3].
Consider `CCOC(=O)[C@@H](NC(=O)/C=C/c1ccc(O)c(O)c1)C(C)C`, for which the figures for the IC50 in assay [1] and in assay [3] were 19.6 µM and 348 µM, respectively.
For `CCOC(=O)[C@H](Cc1ccccc1)NC(=O)/C=C/c1ccc(O)c(O)c1`, the IC50 is 33.2 µM in assay [1], 292 µM in assay [3] and over 29 µM against Tyrosinase.
On to `O=C1O[C@H]([C@@H](O)CO)C(O)=C1O` [ASCORBIC ACID], for which the IC50 worked out at 80.9 µM in assay [1] and 1620 µM in assay [3].
Turning to `O=C(O)/C=C/c1ccc(O)c(O)c1` [CAFFEIC ACID], the IC50 in assay [1] stood at 27.6 µM; in assay [3], 287 µM.
Take `CCOC(=O)[C@@H](NC(=O)/C=C/c1ccc(OC(C)=O)c(OC)c1)C(C)C`: the IC50 in assay [1] is over 500 µM. Also, the inhibition result in assay [2] was “Active”.
In turn, `CCOC(=O)[C@H](Cc1ccccc1)NC(=O)/C=C/c1ccc(O)c(OC)c1` showed an IC50 on Tyrosinase of under 0.18 µM.
With `CCOC(=O)[C@H](C)NC(=O)/C=C/c1ccc(O)c(OC)c1`, in assay [1], the IC50 is 46.4 µM. Also, the inhibition entry in assay [2] is “Active”.
Regarding `CCOC(=O)[C@H](C)NC(=O)/C=C/c1ccc(OC(C)=O)c(OC)c1`, the 50% inhibitory concentration (IC50) in assay [1] was determined as 482 µM. Also, the inhibition entry in assay [2] was “Active”.
Take `CCOC(=O)[C@H](C)NC(=O)/C=C/c1ccc(O)c(O)c1`: the IC50 in assay [1] worked out at 29.7 µM; in assay [3], 214 µM.
